Measured values published in ChEMBL document CHEMBL2375359, “Synthesis and antibacterial evaluation of novel pleuromutilin derivatives” (2013).
Converted amounts (≈) assume the structure as drawn.

Assays:
Assay type in all cases: functional
Streptococcus agalactiae [1] = test: Antibacterial activity against Streptococcus agalactiae at 80 ug/ml after 24 hrs by Oxford cup assay; details: read-out: IZ
How it was run: (§1)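 Oxford cup diffusion with clinical isolates. Inoculum made in 0.9% saline to a McFarland standard and spread evenly on nutrient agar. Compound solutions, prepared as for the agar dilution test, were added at the stated concentration to Oxford cups set equidistant on the agar surface. Inhibition zones were measured after 24 h at 37 °C.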

Streptococcus agalactiae [2] = test: Antibacterial activity against Streptococcus agalactiae at 160 ug/ml after 24 hrs by Oxford cup assay; details: read-out: IZ; how it was run: as §1
Escherichia coli [3] = test: Antibacterial activity against Escherichia coli at 80 ug/ml after 24 hrs by Oxford cup assay; details: read-out: IZ; how it was run: as §1
Streptococcus agalactiae [4] = test: Antibacterial activity against Streptococcus agalactiae at 320 ug/ml after 24 hrs by Oxford cup assay; details: read-out: IZ; how it was run: as §1
Escherichia coli [5] = test: Antibacterial activity against Escherichia coli at 160 ug/ml after 24 hrs by Oxford cup assay; details: read-out: IZ; how it was run: as §1
Escherichia coli [6] = test: Antibacterial activity against Escherichia coli at 320 ug/ml after 24 hrs by Oxford cup assay; details: read-out: IZ; how it was run: as §1
[7] = system: Staphylococcus epidermidis; test: Antibacterial activity against methicillin-resistant Staphylococcus epidermidis at 80 ug/ml after 24 hrs by Oxford cup assay; details: read-out: IZ
How it was run: (§2)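 Oxford cup diffusion: clinical isolate inoculum in 0.9% saline set by McFarland standard, spread evenly on nutrient agar. Cups placed equidistant on the surface and filled with compound solutions prepared as for the agar dilution test, at several concentrations. Inhibition zone measured after 24 h at 37 °C.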

[8] = system: Staphylococcus epidermidis; test: Antibacterial activity against methicillin-resistant Staphylococcus epidermidis at 160 ug/ml after 24 hrs by Oxford cup assay; details: read-out: IZ; how it was run: as §2
[9] = system: Staphylococcus epidermidis; test: Antibacterial activity against methicillin-resistant Staphylococcus epidermidis at 320 ug/ml after 24 hrs by Oxford cup assay; details: read-out: IZ; how it was run: as §2
Staphylococcus aureus [10] = test: Antibacterial activity against methicillin-resistant Staphylococcus aureus at 80 ug/ml after 24 hrs by Oxford cup assay; details: read-out: IZ; how it was run: as §2
Staphylococcus aureus [11] = test: Antibacterial activity against methicillin-resistant Staphylococcus aureus at 160 ug/ml after 24 hrs by Oxford cup assay; details: read-out: IZ; how it was run: as §2
Staphylococcus aureus [12] = test: Antibacterial activity against methicillin-resistant Staphylococcus aureus at 320 ug/ml after 24 hrs by Oxford cup assay; details: read-out: IZ; how it was run: as §2
Streptococcus agalactiae [13] = test: Antibacterial activity against Streptococcus agalactiae after 48 hrs by agar dilution method
How it was run: (§3)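 Agar dilution per NCCLS on clinical isolates. 2-fold serial dilutions of compound (2 mL) mixed into 18 mL hot Mueller-Hinton agar. Inoculum from blood slants, adjusted to approx. 10⁵–10⁶ cfu/mL in sterile 0.90% NaCl, then spotted onto the plates. Incubated 36.5 °C, 48 h. MIC is the lowest concentration giving complete growth inhibition. Run in triplicate at pH 7.40.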

Escherichia coli [14] = test: Antibacterial activity against Escherichia coli after 48 hrs by agar dilution method; how it was run: as §3
[15] = system: Staphylococcus epidermidis; test: Antibacterial activity against methicillin-resistant Staphylococcus epidermidis after 48 hrs by agar dilution method
How it was run: (§4)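 Agar dilution per NCCLS: 2-fold serial dilutions incorporated into hot Mueller-Hinton agar. Clinical isolates grown from blood slants, suspended in sterile 0.90% NaCl to about 10⁵–10⁶ cfu/mL, spotted onto plates. Incubation 36.5 °C, 48 h. MIC taken as the lowest concentration giving complete growth inhibition. Run in triplicate at pH 7.40.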

Staphylococcus aureus [16] = test: Antibacterial activity against methicillin-resistant Staphylococcus aureus after 48 hrs by agar dilution method; how it was run: as §4

SMILES	zone of inhibition at 80 µg/mL (Streptococcus agalactiae [1]) [mm]	zone of inhibition at 160 µg/mL (Streptococcus agalactiae [2]) [mm]	zone of inhibition at 80 µg/mL (Escherichia coli [3]) [mm]	zone of inhibition at 320 µg/mL (Streptococcus agalactiae [4]) [mm]	zone of inhibition at 160 µg/mL (Escherichia coli [5]) [mm]	zone of inhibition at 320 µg/mL (Escherichia coli [6]) [mm]	zone of inhibition at 80 µg/mL [7] [mm]	zone of inhibition at 160 µg/mL [8] [mm]	zone of inhibition at 320 µg/mL [9] [mm]	zone of inhibition at 80 µg/mL (Staphylococcus aureus [10]) [mm]	zone of inhibition at 160 µg/mL (Staphylococcus aureus [11]) [mm]	zone of inhibition at 320 µg/mL (Staphylococcus aureus [12]) [mm]	MIC (Streptococcus agalactiae [13]) [µg/mL]	MIC (Escherichia coli [14]) [µg/mL]	MIC [15] [µg/mL]	MIC (Staphylococcus aureus [16]) [µg/mL]
C=C[C@]1(C)C[C@@H](OC(=O)CSC(C)(C)CNC(=O)c2ccccc2Cl)[C@]2(C)[C@H](C)CC[C@]3(CCC(=O)[C@H]32)[C@@H](C)[C@@H]1O	10.6	11.2	11.3	10.8	11.9	14.5	11.4	12.2	13.4	14.1	12.2	14.2	8 (≈ 13.2 µM)	4 (≈ 6.62 µM)	1 (≈ 1.65 µM)	0.5 (≈ 0.827 µM)
C=C[C@]1(C)C[C@@H](OC(=O)CSC(C)(C)CNC(=O)c2cccc(Cl)c2)[C@]2(C)[C@H](C)CC[C@]3(CCC(=O)[C@H]32)[C@@H](C)[C@@H]1O	10.4	13.9	11.9	12.2	10.7	15.7	9.45	10.6	11.9	11.9	13.1	13.5	32 (≈ 53 µM)	8 (≈ 13.2 µM)	16 (≈ 26.5 µM)	8 (≈ 13.2 µM)
C=C[C@]1(C)C[C@@H](OC(=O)CSC(C)(C)CNC(=O)c2ccc(Cl)cc2)[C@]2(C)[C@H](C)CC[C@]3(CCC(=O)[C@H]32)[C@@H](C)[C@@H]1O	10.8	12.1	11.8	14	12.9	12.6	8.72	12.7	12.4	11.8	13.8	14.6	4 (≈ 6.62 µM)	2 (≈ 3.31 µM)	0.5 (≈ 0.827 µM)	1 (≈ 1.65 µM)
C=C[C@]1(C)C[C@@H](OC(=O)CSC(C)(C)CNC(=O)c2ccccc2C)[C@]2(C)[C@H](C)CC[C@]3(CCC(=O)[C@H]32)[C@@H](C)[C@@H]1O	10	10.9	12.1	12.4	13.7	15	10.7	12.9	13.8	10.3	11.8	12.3	0.5 (≈ 0.856 µM)	2 (≈ 3.43 µM)	16 (≈ 27.4 µM)	0.25 (≈ 0.428 µM)
C=C[C@]1(C)C[C@@H](OC(=O)CSC(C)(C)CNC(=O)c2cccc(C)c2)[C@]2(C)[C@H](C)CC[C@]3(CCC(=O)[C@H]32)[C@@H](C)[C@@H]1O	13	13	11.3	13.6	13.7	15.5	9.9	10.8	12.4	11.2	13.2	13.1	2 (≈ 3.43 µM)	8 (≈ 13.7 µM)	16 (≈ 27.4 µM)	1 (≈ 1.71 µM)
C=C[C@]1(C)C[C@@H](OC(=O)CSC(C)(C)CNC(=O)c2ccc(C)cc2)[C@]2(C)[C@H](C)CC[C@]3(CCC(=O)[C@H]32)[C@@H](C)[C@@H]1O	9.82	10.9	9.8	12.3	15.1	16.6	10.9	10.3	12.1	10.4	11.5	12.6	0.5 (≈ 0.856 µM)	4 (≈ 6.85 µM)	16 (≈ 27.4 µM)	0.25 (≈ 0.428 µM)
C=C[C@]1(C)C[C@@H](OC(=O)CSC(C)(C)CNC(=O)c2ccccc2OC)[C@]2(C)[C@H](C)CC[C@]3(CCC(=O)[C@H]32)[C@@H](C)[C@@H]1O	11.8	13	12.4	13.7	15.5	17.4	10.8	12.5	13.5	9.5	12.1	12.4	2 (≈ 3.33 µM)	4 (≈ 6.67 µM)	8 (≈ 13.3 µM)	0.25 (≈ 0.417 µM)
C=C[C@]1(C)C[C@@H](OC(=O)CSC(C)(C)CNC(=O)c2cccc(OC)c2)[C@]2(C)[C@H](C)CC[C@]3(CCC(=O)[C@H]32)[C@@H](C)[C@@H]1O	12.6	12.4	12.2	13.4	13.3	14.3	11.4	11.7	12.5	11.8	13	12.8	4 (≈ 6.67 µM)	8 (≈ 13.3 µM)	32 (≈ 53.3 µM)	2 (≈ 3.33 µM)
